Measured values reported in ChEMBL document CHEMBL1914422, “Activation of the c-Jun N-terminal kinase/activating transcription factor 3 (ATF3) pathway characterizes effective arylated diazeniumdiolate-based nitric oxide-releasing anticancer prodrugs” (J Med Chem, 2011).
Active and inactive are the calls of the source. No cut-off for these calls is given here.

What was measured:
[1] = Activation of JNK phosphorylation at Thr183 and Tyr185 in human NCI-H1703 cells at 1 uM within 30 mins by Western blot analysis; type: cell-based
[2] = Activation of JNK phosphorylation in human NCI-H1703 cells assessed as increase in ATF3 protein level at 1 uM by Western blot analysis; type: cell-based
[3] = Activation of JNK phosphorylation in human NCI-H1703 cells assessed as ATF2 phosphorylation at Thr71 at 1 uM by Western blot analysis; type: cell-based
Outline: (§1)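 Lysates immunoblotted with phospho-specific antibodies against SEK1/MKK4, SAPK/JNK, ATF2 and c-jun. Membranes reprobed for total SAPK/JNK as loading control. Representative blots shown.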

NCI-H1703 [4] = assay: Induction of apoptosis in human NCI-H1703 cells assessed as PARP cleavage after 1 to 6 hrs by Western blot analysis; type: functional, cell-based
NCI-H1703 [5] = assay: Cell cycle arrest in human NCI-H1703 cells assessed as accumulation at G2 phase at 1 uM after 6 hrs by FACS analysis (reference value: 8%); type: functional
NCI-H1703 [6] = assay: Induction of apoptosis in human NCI-H1703 cells assessed as PARP p85 cleavage at 1 uM pretreated with ATF3 siRNA for 48 hrs before compound challenge measured after 8 hrs by Western blot analysis; type: functional, cell-based
Outline: (§2)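 H1703 cells at 60% confluence transfected with ATF3 siRNA, nonsilencing siRNA or reagent only (mock). After 48 h, cells treated with 1 μM compound or equal-volume DMSO for 8 h, then lysed. Western blots probed for ATF3, cleaved PARP p85 and cleaved caspase-3, with β-actin as loading control.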

Mus musculus [7] = assay: Induction of JNK phosphorylation in human NCI-H1703 cells xenografted NCr nu/nu Charles river mouse tumor assessed as increase in ATF3 protein level at 6 umol/kg, iv administered 3 times a week for 3 weeks by immunohistochemical analysis; type: functional, organism-based
NCI-H441 = assay: Antiproliferative activity against human NCI-H441 cells after 72 hrs by MTT assay; type: functional, cell-based; settings: NCI-H441, 72 h
Outline: (§3)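 Compounds (10 mM DMSO stocks, final DMSO ≤0.1%) added at increasing concentrations in PBS, incubated 72 h at 37 °C. MTT read-out, six repeats per concentration, at least two independent experiments.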

[8] = Activation of JNK phosphorylation in human NCI-H1703 cells assessed as increase in ATF3 mRNA level at 1 uM after 1.5 hrs by quantitative real-time PCR analysis relative to control; type: cell-based
Outline: (§4)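 Cells were H1703 treated with compound or DMSO control. Total RNA was isolated and residual genomic DNA removed. ATF3 mRNA was measured by quantitative RT-PCR with β-actin as internal control. Reported as mean ± SE.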

NCI-H1703 [9] = assay: Induction of apoptosis in human NCI-H1703 cells assessed as caspase 3 cleavage at 1 uM pretreated with ATF3 siRNA for 48 hrs before compound challenge measured after 8 hrs by Western blot analysis; type: functional, cell-based; outline: as §2
[10] = Activation of JNK phosphorylation in human NCI-H1703 cells assessed as ATF2 phosphorylation at Thr71 at 1 uM pretreated for 30 mins by Western blot analysis in presence of JNK inhibitor 1,9-pyrazoloanthrone; type: cell-based
Outline: (§5)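 Before compound exposure (1 μM), H1703 cells received the JNK inhibitor 1,9-pyrazoloanthrone at 50 μM for 30 min. Phosphorylated JNK, ATF2 and c-jun, and ATF3 protein, then detected by Western blot. Representative blots shown.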

NCI-H1703 [11] = assay: Upregulation of ATF3 expression in human NCI-H1703 cells at 1 uM pretreated with ATF3 siRNA for 48 hrs before compound challenge measured after 8 hrs by Western blot analysis; type: functional, cell-based; outline: as §2
[12] = Activation of JNK phosphorylation in human NCI-H1703 cells assessed as c-jun phosphorylation at Ser63 at 1 uM by Western blot analysis; type: cell-based; outline: as §1
[13] = Activation of JNK phosphorylation in human NCI-H1703 cells assessed as increase in ATF3 protein level at 1 uM within 2 hrs by Western blot analysis; type: cell-based
[14] = Activation of JNK phosphorylation in human NCI-H1703 cells assessed as c-jun phosphorylation at Ser63 at 1 uM pretreated for 30 mins by Western blot analysis in presence of JNK inhibitor 1,9-pyrazoloanthrone; type: cell-based; outline: as §5
[15] = Antiproliferative activity against human NCI-H1373 cells after 72 hrs by MTT assay; type: functional, cell-based; settings: NCI-H1373, 72 h; outline: as §3
NCI-H1703 [16] = assay: Induction of apoptosis in human NCI-H1703 cells assessed as caspase 7 activation after 1 to 6 hrs by Western blot analysis; type: functional, cell-based
NCI-H1703 [17] = assay: Induction of apoptosis in human NCI-H1703 cells assessed as caspase 3 activation after 1 to 6 hrs by Western blot analysis; type: functional, cell-based
NCI-H1703 [18] = assay: Antitumor activity against human NCI-H1703 cells xenografted in NCr nu/nu Charles river mouse assessed as tissue death in tumor at 6 umol/kg, iv administered 3 times a week for 3 weeks by H and E staining method relative to control; type: functional, organism-based
Outline: (§6)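 Female athymic NCr-nu/nu mice, 7 weeks old, received 5×10^6 H1703 cells s.c. in the flank. Tumors excised 2 h after the last dose, H&E stained, and scored for areas of cell death against vehicle controls.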

NCI-H1703 [19] = assay: Antiproliferative activity against human NCI-H1703 cells after 72 hrs by MTT assay; type: functional, cell-based; settings: NCI-H1703, 72 h; outline: as §3
[20] = Activation of JNK phosphorylation in human NCI-H1703 cells assessed as increase in ATF3 protein level at 1 uM within 2 hrs by Western blot analysis in presence of JNK inhibitor 1,9-pyrozoloanthrone; type: cell-based; outline: as §5
[21] = Antiproliferative activity against human NCI-H1944 cells after 72 hrs by MTT assay; type: functional, cell-based; settings: NCI-H1944, 72 h; outline: as §3
[22] = molecular target: T1, Dual specificity mitogen-activated protein kinase kinase 4 (Homo sapiens) (UniProt P45985); assay: Activation of SEK1 phosphorylation at Thr261 in human NCI-H1703 cells at 1 uM by Western blot analysis; type: cell-based; outline: as §1
T1 sequence (whole entry): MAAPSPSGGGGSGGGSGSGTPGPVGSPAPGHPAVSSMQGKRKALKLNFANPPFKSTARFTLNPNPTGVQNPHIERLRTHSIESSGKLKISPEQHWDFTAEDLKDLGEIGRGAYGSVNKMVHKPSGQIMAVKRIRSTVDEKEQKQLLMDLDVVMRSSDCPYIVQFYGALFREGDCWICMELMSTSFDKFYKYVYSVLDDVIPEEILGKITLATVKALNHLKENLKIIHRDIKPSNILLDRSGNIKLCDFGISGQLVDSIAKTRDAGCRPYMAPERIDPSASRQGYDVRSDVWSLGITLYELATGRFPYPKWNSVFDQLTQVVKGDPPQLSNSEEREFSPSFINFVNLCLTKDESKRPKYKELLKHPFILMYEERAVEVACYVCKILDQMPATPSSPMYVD

Mus musculus [23] = assay: Toxicity in human NCI-H1703 cells xenografted athymic NCr nu/nu Charles river mouse assessed as change in body weight at 6 umol/kg, iv administered 3 times a week for 3 weeks (reference value: 22.5 +/- 0.4g); type: organism-based; settings: in vivo, 504 h
NCI-H1703 [24] = assay: Antitumor activity against human NCI-H1703 cells xenografted in athymic NCr Charles river nu/nu mouse assessed as reduction of tumor growth at 6 umol/kg, iv administered 3 times a week for 3 weeks relative to vehicle treated control; type: functional, organism-based
Outline: (§7)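 H1703 xenografts (5×10^6 cells s.c., flank) in 7-week-old female athymic NCr-nu/nu mice, treated from tumor size ≥2×2×2 mm. Mice killed 2 h after the last dose; tumors excised and weighed. 13–15 mice/group; Mann-Whitney test against vehicle.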

[25] = Activation of JNK phosphorylation at Thr183 and Tyr185 in human NCI-H1703 cells at 1 uM pretreated for 1 hr measured after 30 mins by Western blot analysis in presence of ROS scavenger tiron
NCI-H2122 = assay: Antiproliferative activity against human NCI-H2122 cells after 72 hrs by MTT assay; type: functional, cell-based; settings: NCI-H2122, 72 h; outline: as §3
NCI-H1703 [26] = assay: Antitumor activity against human NCI-H1703 cells xenografted in athymic NCr Charles river nu/nu mouse assessed as reduction of tumor weight at 6 umol/kg, iv administered 3 times a week for 3 weeks relative to vehicle treated control; type: functional; set-up: scale not given: the % may be the effect or the level left
Outline: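 H1703 cells (5×10^6) injected s.c. into the flank of 7-week-old female athymic NCr-nu/nu mice. Dosing began once tumors reached at least 2×2×2 mm (typically 4 weeks). Body weight recorded before each injection. Mice sacrificed 2 h after the last dose and tumors excised and weighed. 13–15 mice/group; Mann-Whitney test; mean ± SE.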

Mus musculus [27] = assay: Induction of JNK phosphorylation in human NCI-H1703 cells xenografted NCr nu/nu Charles river mouse tumor at 6 umol/kg, iv administered 3 times a week for 3 weeks by immunohistochemical analysis; type: functional, organism-based
NCI-H1703 [28] = assay: Induction of apoptosis in human NCI-H1703 cells assessed as apoptotic cells at 1 uM after 6 hrs by FACS analysis (reference value: 0.05%); type: functional
[29] = Activation of JNK phosphorylation in human NCI-H1703 cells assessed as increase in ATF3 mRNA level at 5 uM after 1.5 hrs by quantitative real-time PCR analysis relative to control; type: cell-based; outline: as §4
Mus musculus [30] = assay: Induction of JNK phosphorylation in human NCI-H1703 cells xenografted NCr nu/nu Charles river mouse tumor assessed as increase in ATF3 protein level at 8 umol/kg, iv administered 3 times a week for 3 weeks by immunohistochemical analysis; type: functional, organism-based
Outline: (§8)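 H1703 xenografts in female athymic NCr-nu/nu mice, dosed i.v. three times weekly for 3 weeks in 2.25% P-123/PBS. Tumors taken 2 h after the last dose were immunostained for phospho-SAPK/JNK and ATF3. Intensity graded negative, very weak, weak, moderate or strong.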

NCI-H1703 [31] = assay: Antitumor activity against human NCI-H1703 cells xenografted in athymic NCr nu/nu Charles river mouse assessed as reduction of tumor growth at 8 umol/kg, iv administered 3 times a week for 3 weeks relative to vehicle treated control; type: functional, organism-based
Outline: as §7, with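 “mm. Dosing i.v. (tail vein) three times weekly for 3 weeks in 2.25% P-123/PBS.” for “mm.”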

Mus musculus [32] = assay: Induction of JNK phosphorylation in human NCI-H1703 cells xenografted NCr nu/nu Charles river mouse tumor at 8 umol/kg, iv administered 3 times a week for 3 weeks by immunohistochemical analysis; type: functional, organism-based; outline: as §8
[33] = Chemical stability of the compound in aqueous phosphate buffered saline assessed as half life at pH 7.4 in presence of 4 mM glutathione; type: physicochemical; settings: gsh
NCI-H1703 [34] = assay: Antitumor activity against human NCI-H1703 cells xenografted in NCr nu/nu Charles river mouse assessed as tissue death in tumor at 8 umol/kg, iv administered 3 times a week for 3 weeks by H and E staining method relative to control; type: functional, organism-based
Outline: as §6, with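 “flank. Once tumors reached ≥2×2×2 mm, dosing was i.v. by tail vein three times weekly for 3 weeks in 2.25% P-123/PBS vehicle.” for “flank.”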

Mus musculus [35] = assay: Toxicity in human NCI-H1703 cells xenografted athymic NCr nu/nu Charles river mouse assessed as change in body weight at 8 umol/kg, iv administered 3 times a week for 3 weeks (reference value: 22.2 +/- 0.4g); type: organism-based; settings: in vivo, 504 h
Outline: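 Xenografted female athymic NCr-nu/nu mice (H1703, 5×10^6 cells s.c.) dosed i.v. three times weekly for 3 weeks in 2.25% P-123/PBS vehicle. Body weights recorded before each injection and compared with vehicle-treated controls at start and end.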

Compound | Activity [1] | Activity [2] | Activity (NCI-H1703 [4]) | IC50 (NCI-H441) [µM] | Activity [13] | IC50 [15] [µM] | Activity (NCI-H1703 [16]) | Activity (NCI-H1703 [17]) | IC50 (NCI-H1703 [19]) [µM] | IC50 [21] [µM] | IC50 (NCI-H2122) [µM] | t1/2 [33] [min] | other results
CCOC(=O)N1CCN(/[N+]([O-])=N/Oc2ccc([N+](=O)[O-])cc2[N+](=O)[O-])CC1 | Active | tde | Active | 0.94 | Active | 0.86 | Active | Active | 0.57 | > 10 | 3.17 |  | Activity [3]: Active; Activity (NCI-H1703 [5]): 37%; Activity (NCI-H1703 [6]): inactive; Activity (Mus musculus [7]): Active; fold change (FC) [8]: 8; Activity (NCI-H1703 [9]): inactive; Activity [10]: inactive; Activity (NCI-H1703 [11]): inactive; Activity [12]: Active; Activity [14]: inactive; Activity (NCI-H1703 [18]): Active; Activity [20]: inactive; Activity [22]: Active; Activity (Mus musculus [23]): 24.9 g; growth inhibition (GI) (NCI-H1703 [24]): Active; Activity [25]: inactive; Activity (NCI-H1703 [26]): 49%; Activity (Mus musculus [27]): Active; Activity (NCI-H1703 [28]): 14.4%; fold change (FC) [29]: 10
CCOC(=O)N1CCN(/[N+]([O-])=N/Oc2cc(C)c([N+](=O)[O-])cc2[N+](=O)[O-])CC1 | inactive | inactive | inactive | 1.61 | inactive | 1.86 | inactive | inactive | 0.97 | > 10 | 7 | 71.5 | Activity (Mus musculus [30]): inactive; growth inhibition (GI) (NCI-H1703 [31]): inactive; Activity (Mus musculus [32]): inactive; Activity (NCI-H1703 [34]): inactive; Activity (Mus musculus [35]): 24.5 g
CCOC(=O)N1CCCN(/[N+]([O-])=N/Oc2cc(C)c([N+](=O)[O-])cc2[N+](=O)[O-])CC1 | inactive |  |  | 2.02 |  | 3 |  |  | 1.66 | > 10 | 10 | 25.7 | 
